Drawing on ChEMBL document CHEMBL1255509, “Structure-activity relationship of boronic acid derivatives of tyropeptin: proteasome inhibitors” (Bioorg Med Chem Lett, 2010), this text covers IC50 for eight molecules.

Molecules are shown by their SMILES.

Assay [1] is described as follows: Cytotoxicity against human RPMI8226 cells. The class given is cell-based. The note with it: RPMI-8226.
A short description of assay [2]: Inhibition of chymotrypsin like activity of partially purified human proteasome. The class given is subcellular. An outline of the steps:
(§1)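 Purified 20S proteasome isolated from human erythrocytes served as the enzyme source. Inhibition is reported as IC50.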

Assay [3] can be described thus: Inhibition of caspase like activity of partially purified human proteasome. The class given is subcellular. An outline of the steps: as §1
The nature of assay [4]: Inhibition of trypsin like activity of partially purified human proteasome. The class given is subcellular. An outline of the steps: as §1

By IC50 is commonly meant the concentration needed to halve the response being measured. `COc1ccc(C[C@H](NC(=O)[C@@H](NC(=O)[C@H](Cc2ccc(OC)cc2)NC(=O)c2ccc(OC)cn2)C(C)C)B(O)O)cc1`: the IC50 turned out to be 13 nM in assay [1], 94 nM in assay [2], 21000 nM in assay [3] and 14000 nM in assay [4].
For the molecule `COc1ccc(C[C@H](NC(=O)[C@@H](NC(=O)[C@H](Cc2ccc(OC)cc2)NC(=O)c2cccc(OC)n2)C(C)C)B(O)O)cc1`, the IC50 in assay [1] stood at 51 nM; in assay [2] it was 59 nM; in assay [3], 35000 nM; in assay [4] it was 21000 nM.
`COc1ccc(C[C@H](NC(=O)[C@@H](NC(=O)[C@H](Cc2ccc(OC)cc2)NC(=O)c2cc([N+](=O)[O-])ccn2)C(C)C)B(O)O)cc1`: the IC50 in assay [1] stood at 48 nM; in assay [2], 190 nM; in assay [3] it was 34000 nM; in assay [4], 19000 nM.
In the same order, the values of `COc1ccc(C[C@H](NC(=O)[C@@H](NC(=O)[C@H](Cc2ccc(OC)cc2)NC(=O)c2cc(N(C)C)ccn2)C(C)C)B(O)O)cc1` are 44 nM, 110 nM, 21000 nM and 15000 nM.
The corresponding values for `COc1ccc(C[C@H](NC(=O)CNC(=O)[C@H](Cc2ccc(OC)cc2)NC(=O)c2ccccn2)B(O)O)cc1` are 24 nM, 260 nM, 34000 nM and more than 40000 nM.
With `COc1ccc(C[C@H](NC(=O)[C@H](C)NC(=O)[C@H](Cc2ccc(OC)cc2)NC(=O)c2ccccn2)B(O)O)cc1`, the IC50 in assay [1] was 57 nM; in assay [2], 110 nM; in assay [3] it was more than 40000 nM; in assay [4] it was more than 40000 nM.
Consider `COc1ccc(C[C@H](NC(=O)[C@@H](NC(=O)[C@H](Cc2ccc(OC)cc2)NC(=O)Cc2cccc3ccccc23)C(C)C)B(O)O)cc1`, for which the IC50 is 28 nM in assay [1], 19 nM in assay [2], 39000 nM in assay [3] and more than 40000 nM in assay [4].
The corresponding values for `CC(C)C[C@H](NC(=O)[C@H](Cc1ccccc1)NC(=O)c1cnccn1)B(O)O` [BORTEZOMIB] are 8.8 nM, 39 nM, 750 nM and more than 40000 nM.
